KCNQ1 block: inhibitors of human KCNQ1 potassium channel. B-score at 10 µM. P51787. CHO-K1 KCNQ1, FluxOR thallium flux fluorescence; stronger effect = higher value. actives 1.3% (n = 310,000);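 active = compounds whose thallium flux B-score, printed positive for inhibition, exceeds three library SD while starting fluorescence stays within three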;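 note: channel opened by potassium depolarization with thallium stimulus after 20 min compound exposure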
KCNK3 inh: human KCNK3 channel inhibition, primary screen; actives 0.84% (n = 340,000); O14649; CHO-KCNK3 thallium flux, FluxOR fluorescence; stronger effect = lower value; AID 602410; B-score at 10 µM;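 active = B-score under library mean minus 4 SD, starting fluorescence ratio at most library mean plus 5 SD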;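 note: more negative B-score means stronger inhibition of thallium flux through KCNK3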
Target sequence (O14649 whole entry, looked up): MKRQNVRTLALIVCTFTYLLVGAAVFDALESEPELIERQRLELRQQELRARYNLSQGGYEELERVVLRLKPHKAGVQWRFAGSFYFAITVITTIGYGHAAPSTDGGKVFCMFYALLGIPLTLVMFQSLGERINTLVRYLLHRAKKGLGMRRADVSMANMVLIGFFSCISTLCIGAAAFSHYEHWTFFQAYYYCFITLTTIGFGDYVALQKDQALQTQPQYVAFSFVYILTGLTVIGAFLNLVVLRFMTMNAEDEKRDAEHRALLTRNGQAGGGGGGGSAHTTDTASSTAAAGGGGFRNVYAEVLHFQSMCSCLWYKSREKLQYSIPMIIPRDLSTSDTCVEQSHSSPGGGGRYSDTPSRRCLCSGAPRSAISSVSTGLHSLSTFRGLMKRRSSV
KCNK9 inh-1: human KCNK9 channel inhibition. B-score at 10 µM. HEK293 KCNK9, FluxOR thallium flux fluorescence; stronger effect = lower value. actives 1.2% (n = 310,000). AID 488922. Q9NPC2;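 active = ratio B-score over 3 SD below the library mean, with starting fluorescence within 5 SD of its mean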;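 note: negative B-score means less thallium flux so channel inhibition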
KCNQ1 pot: human KCNQ1 channel potentiation or activation; P51787; CHO-K1 KCNQ1, thallium flux FluxOR fluorescence; stronger effect = higher value; B-score at 10 µM; actives 0.35% (n = 310,000);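 active = fluorescence ratio B-score, a plate-corrected score, at least three library SD, with initial intensity B-score within 5 SD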
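Assay system: stable KCNQ1 CHO-K1 line; medium: assay buffer, equal DMSO in all wells; timing: 90 min dye loading and 20 min compound exposure, both at room temperature; technique: kinetic FluxOR thallium fluorescence, 10-s 1-Hz baseline, 110-s post-stimulus read; read-out basis: B score of baseline-normalized fluorescence ratio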
hERG rescue: hERG (human) protection from proarrhythmic block; actives 0.51% (n = 310,000); CHO-hERG, FluxOR thallium flux, dofetilide IC70 present; activation (rescue from dofetilide block), less the hit threshold, % at 10 µM;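 active = activation above the mean of controls blocked by dofetilide plus 5 SD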;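 note: thallium influx through hERG after potassium depolarization seen as dye fluorescence rise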
Kir21 block: blocks the mouse Kir2.1 inward-rectifier potassium channel; B-score at 10 µM; actives 0.85% (n = 310,000); HEK293-Kir2.1, FluxOR thallium flux fluorescence; stronger effect = lower value; P35561;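 active = fluorescence ratio B-score at or below minus 3 SD of library scores, with starting-brightness B-score within 2 SD, cut at about -4.2 in these data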;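 note: channel flux triggered by added potassium and thallium sulfate stimulus; B-score of peak minus minimum fluorescence over baseline after thallium stimulus; more negative B-score means stronger Kir2.1 block with less thallium influx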
hERG ctr: hERG (human) inhibition as Kir2.1 counter-screen; shares compounds with Kir21 block; hERG-expressing cells, thallium flux; inhibition, % at 10 µM; actives 20% (n = 320); AID 2236;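 note: host cells are CHO cells stably expressing hERG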
KCNK9 inh-2: human KCNK9 off-target activity of Kir2.1 blockers | KCNK9-expressing cells, ion flux inhibition | inhibition, % at 10 µM | shares compounds with Kir21 block | actives 5% (n = 320)
Kir21 ephys inh: mouse Kir2.1 inward rectifier channel inhibition. shares compounds with Kir21 block. Kir2.1 cells, automated patch-clamp current inhibition. inhibition, % at 25 µM. actives 71% (n = 320). AID 463252
Starred values were filed as active, the others as inactive; i = inactive; / = no result shown. An excerpt weighted towards active compounds, which were near 3.7% of everything screened. Unless noted, the rule behind the calls is not given here.

SMILES	KCNQ1 block	KCNK3 inh	KCNK9 inh-1	KCNQ1 pot	hERG rescue	Kir21 block	others
CCOC(=O)C1=NN(c2ccc(F)cc2)C2=NC(C)=C(C(=O)OC)C(c3cccs3)N12 (configuration not stated)	i	i	-6.9*	i	-19	1.3
CC(C)N(Cc1ccccc1)S(=O)(=O)c1ccc(Cl)nc1	i	i	i	i	-15	-6.9*	hERG ctr=i;KCNK9 inh-2=i;Kir21 ephys inh=33%*
O=c1cc(-c2c(F)c(F)c(F)c(F)c2F)oc2ccccc12	i	i	i	24*	19*	-0.18
CCN(CC)C(=O)c1cc2sc3ccccc3c2s1	i	i	-7.5*	i	-9	-1.2
COc1ccc(CC(=O)NC(C)c2nnc(SCC(=O)c3ccc(OC)cc3)n2C)cc1 (configuration not stated)	i	i	i	i	-13	0.43
Cc1cc(C(=O)COc2cc(F)ccc2[N+](=O)[O-])c(C)n1C1CC1	i	i	i	i	34*	-2.5
O=C(/C=C/c1ccc(Cl)cc1)c1cccnc1	i	i	i	i	-12	-7.9*
CC(C)Nc1nc(Oc2cccc(Cl)c2Cl)cc(C(F)(F)F)n1	i	i	i	i	-16	0.45
CC(C)(C)c1cc(Cl)ccc1OCCOCCN1CCCC1	i	i	i	i	-8	-9.6*	hERG ctr=58%*;KCNK9 inh-2=i;Kir21 ephys inh=9.2%*
Cc1nc(-c2nc(-c3c(C(=O)NNC(=O)c4ccc(Cl)cc4)noc3C)cs2)cs1	i	i	i	17*	3	-0.11
O=C(Nc1ccc2[nH]c(=S)sc2c1)c1ccccc1	i	i	i	12*	-7	1.6
O=C(Cc1cccs1)Nc1nc(-c2ccc(F)cc2F)cs1	i	i	-7.5*	i	-5	0.29
Cc1nn(-c2ccc(Cl)cc2Cl)c(=O)c2ccccc12	i	i	i	i	1	-0.42
COc1cc(C)ccc1OCCCCNCc1ccccc1	i	i	i	i	-4	-5.8*	hERG ctr=i;KCNK9 inh-2=i;Kir21 ephys inh=37%*
COc1ccc2cc(C3=CC(=O)CCC3)ccc2c1	/	i	/	/	/	/
O=C(O)CNS(=O)(=O)c1ccc(Br)s1	i	i	i	i	-6	-1.1
CCC(NC(=S)NC1CCCCC1)c1ccc(C)cc1 (configuration not stated)	i	i	i	i	-2	-2.9
COc1ccc(-c2noc(N3CCC(C(=O)NC(C)c4ccccc4)CC3)n2)cc1 (configuration not stated)	i	i	i	i	-10	-0.3
Cc1cc(OCC(O)CN2CCc3ccccc3C2)cc(C(C)C)c1 (configuration not stated)	i	i	i	i	-12	-13*	hERG ctr=58%*;KCNK9 inh-2=i;Kir21 ephys inh=6.0%*
Cc1cc(C)c(OCCCCN(C)Cc2ccccc2)c(C)c1	i	i	i	i	-11	-7.8*	hERG ctr=i;KCNK9 inh-2=i;Kir21 ephys inh=36%*
Cc1onc(-c2ccccc2)c1CNS(=O)(=O)c1cccc(Cl)c1	i	i	i	i	-4	-9.8*	hERG ctr=i;KCNK9 inh-2=i;Kir21 ephys inh=12%*
O=C(NNC(=O)c1ccccc1-n1cccc1)c1ccc(Cl)cc1	i	i	i	i	-10	0.16
CC1CCCC(C)N1C(=O)CSCc1ccc(Cl)cc1 (configuration not stated)	i	i	i	i	-6	-4.9*
COc1ccc(CNCc2cccc3ccccc23)cc1	i	i	i	i	0	/	hERG ctr=i;KCNK9 inh-2=i
CC(C#N)(NC(=O)CN1CCN(S(=O)(=O)c2ccccc2Cl)CC1)C1CC1 (configuration not stated)	/	i	/	/	/	/
SMILES	KCNQ1 block	KCNK3 inh	KCNK9 inh-1	KCNQ1 pot	hERG rescue	Kir21 block	others
Cc1nn(C)c(C)c1CN(Cc1nc(CCC(C)C)no1)C(C)C	i	i	i	i	-22	0.14
CCOc1nc(C)cc(C)c1S(=O)(=O)c1ccc(Cl)cc1	i	i	i	i	-14	-6.4*	hERG ctr=i;KCNK9 inh-2=i;Kir21 ephys inh=i
Cc1cc(Cl)cc(Br)c1OCCCNCC(C)O (configuration not stated)	i	i	i	i	-6	-9.3*	hERG ctr=i;KCNK9 inh-2=i;Kir21 ephys inh=39%*
CCOC(=O)N1CCN(C(=O)c2oc3ccc(S(=O)(=O)N(CC)CC)cc3c2C)CC1	i	i	i	i	-5	0.28
CC(C)(C)c1ccc(NC(=S)NCc2cccs2)cc1	i	i	i	i	-6	-1.2
NS(=O)(=O)c1ccc(CNC(=O)Cc2ccsc2)cc1	i	i	i	i	-3	-0.04
Cc1onc(-c2ccccc2Cl)c1C(=O)c1ccccc1	i	i	i	i	-11	-6.4*	hERG ctr=i;KCNK9 inh-2=i;Kir21 ephys inh=11%*
CCOc1ccc(CN2CCN(Cc3cc4ccccc4[nH]3)CC2CCO)cc1 (configuration not stated)	i	i	i	i	-7	-0.04
Cc1ccc(C(=O)NNC(=S)NC(=O)c2ccccc2)cc1	i	i	i	8*	23*	2.6	hERG ctr=i;KCNK9 inh-2=i;Kir21 ephys inh=i
CCCc1ccccc1OCCNS(=O)(=O)c1cc2c(cc1C)OCC(=O)N2	i	i	i	i	-18	-6.5*	hERG ctr=i;KCNK9 inh-2=i;Kir21 ephys inh=i
COc1ccc(CNC/C=C/c2ccccc2)cc1	i	i	i	i	-6	-12*	hERG ctr=i;KCNK9 inh-2=i;Kir21 ephys inh=78%*
O=C(Oc1ccc(C(=S)N2CCOCC2)cc1)c1ccccc1F	i	i	i	i	-13	-7.6*	hERG ctr=i;KCNK9 inh-2=i;Kir21 ephys inh=i
COCCN(C)Cc1nc(C(c2ccccc2)c2ccccc2)no1	i	i	i	i	-5	0.2
COc1cccc(-c2nn(C)c3sc(C(=O)Nc4ccc5c(c4)OCCO5)cc23)c1	i	i	i	i	-13	0.63
COC(=O)C1CC(O)CN1C(=O)Nc1ccccc1 (configuration not stated)	i	i	i	i	-10	1.9
Cc1ccc2c(c1)N(CC(=O)N1CCCCCC1)C(=O)C(C)O2 (configuration not stated)	i	i	i	i	-6	-0.82
Cc1cccc2sc(NC(=O)C3CC3)nc12	i	i	i	i	-5	0.92
O=C(CSc1ccc(-c2ccco2)nn1)Nc1ccccc1F	i	i	i	i	3	-0.01
Cc1ccc([N+](=O)[O-])cc1S(=O)(=O)NCC1COc2ccccc2O1 (configuration not stated)	i	i	i	i	-10	-6.4*	hERG ctr=i;KCNK9 inh-2=36%*;Kir21 ephys inh=11%*
C=CCn1c(SCc2ccc(C#N)cc2)nnc1-c1ccccc1	i	i	i	i	-10	-3.3
CN(C)C(CNC(=O)CCc1nc2cc(Cl)ccc2n(Cc2ccccc2)c1=O)c1ccccc1 (configuration not stated)	i	i	i	i	-20	-6.4*	hERG ctr=71%*;KCNK9 inh-2=i;Kir21 ephys inh=i

Compound activity (PubChem BioAssay)
